Source: ChEMBL document CHEMBL1124579, “7-Heteroaryl-1,2,3,5-tetrahydroimidazo[2,1-b]quinazolin -2(1H)-one derivatives with cardiac stimulant activity” (J Med Chem, 1989)

Columns and labels:
Canis familiaris [1] = test: Percent increase in dP/dtmax (positive inotropic activity) in anesthetized dog after administration of 50 ug/kg Intravenously; assay type: functional, Canis lupus familiaris
In short: (§1)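 Anesthetized dog with a catheter-tip transducer passed into the left ventricle via the carotid artery. LV pressure is differentiated to give dP/dtmax, the contractility index. There is 0.75 h equilibration after surgery. The compound is given iv in 0.9% saline (4 mL), 0.5 h after the standard agent (50 μg/kg). The cycle is repeated once control levels return, at least 0.5 h apart. The result is the % increase in dP/dtmax.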

Canis familiaris [2] = test: Relative inotropic response (50 umg/kg Intravenously) to that of 4-[4-[2-(1,1-dioxo-2-isothiazolidinyl)ethyl]-1-piperidinyl]-6,7-dimethoxyquinazoline […], in dog; assay type: functional, Canis lupus familiaris
In short: (§2)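 Anesthetized dog with a left-ventricular catheter introduced via the carotid artery; dP/dtmax is derived from LV pressure. The standard quinazoline (50 μg/kg iv) is given first, then the test compound iv in saline 0.5 h later, in the same dog. Relative potency = (% increase in dP/dtmax to drug ÷ % increase to standard) × (dose standard ÷ dose drug).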

Canis familiaris [3] = test: Percent increase in dP/dtmax (positive inotropic activity) in anesthetized dog after administration of 250 ug/kg Intravenously; assay type: functional, Canis lupus familiaris; in short: as §1
Canis familiaris [4] = test: Cardiac contractility (decrease in the QA interval) in conscious dog, 3 hours after oral administration (dose 1 mg/kg); assay type: functional, Canis lupus familiaris
In short: (§3)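 Conscious dogs; the test substance is given by gavage as a solution. The QA interval is the time from the ECG R wave to the upstroke of the arterial pressure pulse, measured by computer. It is recorded every 0.16 h from 0.5 h before dosing to 4 h after. Each point is the mean of six consecutive sets, each averaged over 8 s. The result is the change from the mean predose value.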

Canis familiaris [5] = test: Cardiac contractility (decrease in the QA interval) in conscious dog 1 hour after oral administration (dose 1 mg/kg); assay type: functional, Canis lupus familiaris; in short: as §3
Canis familiaris [6] = test: Percent increase in dP/dtmax (positive inotropic activity) in anesthetized dog after administration of 10 micro mg/kg Intravenously; assay type: functional, Canis lupus familiaris; in short: as §1
Canis familiaris [7] = test: Relative inotropic response (10 ug/kg Intravenously) to that of 4-[4-[2-(1,1-dioxo-2-isothiazolidinyl)ethyl]-1-piperidinyl]-6,7-dimethoxyquinazoline (5- ug/kg), in dog; assay type: functional, Canis lupus familiaris; in short: as §2
Canis familiaris [8] = test: Relative inotropic response (50 micro mg/kg Intravenously) to that of 4-[4-[2-(1,1-dioxo-2-isothiazolidinyl)ethyl]-1-piperidinyl]-6,7-dimethoxyquinazoline (5- ug/kg), in dog; assay type: functional, Canis lupus familiaris; in short: as §2
Canis familiaris [9] = test: Percent increase in dP/dtmax (positive inotropic activity) in anesthetized dog after administration of 20 ug/kg Intravenously; assay type: functional, Canis lupus familiaris; in short: as §1
Canis familiaris [10] = test: Relative inotropic response (20 micro mg/kg Intravenously) to that of 4-[4-[2-(1,1-dioxo-2-isothiazolidinyl)ethyl]-1-piperidinyl]-6,7-dimethoxyquinazoline (5- ug/kg), in dog; assay type: functional, Canis lupus familiaris; in short: as §2
Canis familiaris [11] = test: Cardiac contractility (decrease in the QA interval) in conscious dog, 3 hours after oral administration (dose 0.125 mg/kg); assay type: functional, Canis lupus familiaris; in short: as §3
Canis familiaris [12] = test: Cardiac contractility (decrease in the QA interval) in conscious dog 1 hour after oral administration (dose 0.125 mg/kg); assay type: functional, Canis lupus familiaris; in short: as §3
Canis familiaris [13] = test: Relative inotropic response (50 ug/kg Intravenously) to that of 4-[4-[2-(1,1-dioxo-2-isothiazolidinyl)ethyl]-1-piperidinyl]-6,7-dimethoxyquinazoline […], in dog; assay type: functional, Canis lupus familiaris; in short: as §2
Canis familiaris [14] = test: Percent increase in dP/dtmax of positive inotropic activity in conscious dog after administration of 25 ug/kg orally
Canis familiaris [15] = test: Relative inotropic response (2 ug/kg Intravenously) to that of 4-[4-[2-(1,1-dioxo-2-isothiazolidinyl)ethyl]-1-piperidinyl]-6,7-dimethoxyquinazoline (5- ug/kg), in dog; assay type: functional, Canis lupus familiaris; in short: as §2
Canis familiaris [16] = test: Percent increase in dP/dtmax (positive inotropic activity) in anesthetized dog after administration of 2 micro mg/kg Intravenously; assay type: functional, Canis lupus familiaris; in short: as §1
Canis familiaris [17] = test: Cardiac contractility (decrease in the QA interval) in conscious dog 1 hour after oral administration (dose 0.1 mg/kg); assay type: functional, Canis lupus familiaris; in short: as §3
Canis familiaris [18] = test: Cardiac contractility (decrease in the QA interval) in conscious dog, 3 hours after oral administration (dose 0.1 mg/kg); assay type: functional, Canis lupus familiaris; in short: as §3
Canis familiaris [19] = test: Percent increase in dP/dtmax of positive inotropic activity in conscious dog after administration of 100 ug/kg orally
[20] = Dissociation constant was determined; assay type: physicochemical
Canis familiaris [21] = test: Relative inotropic response (250 ug/kg Intravenously) to that of 4-[4-[2-(1,1-dioxo-2-isothiazolidinyl)ethyl]-1-piperidinyl]-6,7-dimethoxyquinazoline (5- ug/kg), in dog; assay type: functional, Canis lupus familiaris; in short: as §2
Canis familiaris [22] = test: Relative inotropic response (25 ug/kg Intravenously) to that of 4-[4-[2-(1,1-dioxo-2-isothiazolidinyl)ethyl]-1-piperidinyl]-6,7-dimethoxyquinazoline ([…]), in dog; assay type: functional, Canis lupus familiaris; in short: as §2
Canis familiaris [23] = test: Cardiac contractility (decrease in the QA interval) in conscious dog, 3 hours after oral administration (dose 0.25 mg/kg); assay type: functional, Canis lupus familiaris; in short: as §3
Canis familiaris [24] = test: Cardiac contractility (decrease in the QA interval) in conscious dog 1 hour after oral administration (dose 0.25 mg/kg); assay type: functional, Canis lupus familiaris; in short: as §3
Canis familiaris [25] = test: Percent increase in dP/dtmax (positive inotropic activity) in anesthetized dog after administration of 25 ug/kg Intravenously; assay type: functional, Canis lupus familiaris; in short: as §1

CC1CC(O)=NN=C1c1ccc(-n2ccnc2)cc1.Cl (configuration not stated)
Increase in dP/dtmax (Canis familiaris [1]): 100%
Relative potency (Canis familiaris [2]): 1.6

Cc1cn(-c2cc(C)c3c(c2)CN2C(=N3)NC(=O)C2(C)C)c(C)n1
Increase in dP/dtmax (Canis familiaris [3]): 20%

Cc1cn(-c2cc(C)c3c(c2)CN2C(=N3)NC(=O)C2C)c(C)n1 (configuration not stated)
Decrease in the QA interval (Canis familiaris [4]): 15 ms
Decrease in the QA interval (Canis familiaris [5]): 9 ms
Increase in dP/dtmax (Canis familiaris [6]): 12%
Relative inotropic potency (Canis familiaris [7]): 0.9

O=C1CN2Cc3cc(-n4cncn4)ccc3N=C2N1
Increase in dP/dtmax (Canis familiaris [1]): 63%
Relative inotropic potency (Canis familiaris [8]): 1.7

Cc1cn(-c2ccc3c(c2)CN2CC(=O)NC2=N3)c(C)n1
Decrease in the QA interval (Canis familiaris [4]): 10 ms
Increase in dP/dtmax (Canis familiaris [9]): 30%
Relative inotropic potency (Canis familiaris [10]): 1.9
Decrease in the QA interval (Canis familiaris [5]): 6 ms

Cc1cc(-n2cncn2)cc2c1NC1=NC(=O)CN1C2
Increase in dP/dtmax (Canis familiaris [1]): 76%
Decrease in the QA interval (Canis familiaris [11]): 12 ms
Relative inotropic potency (Canis familiaris [8]): 3.2
Decrease in the QA interval (Canis familiaris [12]): 8 ms

Cc1ccc(-c2ccc3c(c2)C(C)N2CC(=O)N=C2N3)c(C)n1 (configuration not stated)
Increase in dP/dtmax (Canis familiaris [1]): 50%
Decrease in the QA interval (Canis familiaris [11]): 9 ms
Relative inotropic potency (Canis familiaris [8]): 1.6
Decrease in the QA interval (Canis familiaris [12]): 13 ms

Cc1ccc(-c2ccc3c(c2)CN2CC(=O)NC2=N3)c(C)n1
Decrease in the QA interval (Canis familiaris [4]): 15 ms
Increase in dP/dtmax (Canis familiaris [1]): 29%
Decrease in the QA interval (Canis familiaris [5]): 14 ms
Relative potency (Canis familiaris [13]): 1.3

Cc1cc(-n2cnnc2)cc2c1NC1=NC(=O)CN1C2
Increase in dP/dtmax (Canis familiaris [1]): 24%
Relative potency (Canis familiaris [13]): 0.5

Cc1ccc(-c2cc(C)c3c(c2)CN2CC(=O)NC2=N3)c(C)n1
Decrease in the QA interval (Canis familiaris [11]): 15 ms
Increase in dP/dtmax (Canis familiaris [6]): 30%
Relative inotropic potency (Canis familiaris [7]): 2.7
Decrease in the QA interval (Canis familiaris [12]): 15 ms

Cc1cn(-c2cc(C)c3c(c2)CN2CC(=O)NC2=N3)c(C)n1
Increase in dP/dtmax (Canis familiaris [14]): 20%
Relative inotropic potency (Canis familiaris [15]): 7.8
Increase in dP/dtmax (Canis familiaris [16]): 23%
Decrease in the QA interval (Canis familiaris [17]): 5 ms
Decrease in the QA interval (Canis familiaris [18]): 15 ms
Increase in dP/dtmax (Canis familiaris [19]): 50%

O=C1CN2Cc3ccccc3N=C2N1
pKa [20]: 10.9
Increase in dP/dtmax (Canis familiaris [3]): 24%
Relative inotropic potency (Canis familiaris [21]): 0.1

Cc1[nH]c(=O)c(C#N)cc1-c1ccncc1 [MILRINONE]
Relative potency (Canis familiaris [22]): 1.6
Decrease in the QA interval (Canis familiaris [23]): 7 ms
Decrease in the QA interval (Canis familiaris [24]): 13 ms
Increase in dP/dtmax (Canis familiaris [25]): 46%

Cc1cn(-c2cc(C)c3[nH]c(=O)ccc3c2)c(C)n1 [NANTERINONE]
pKa [20]: 11.2

C[C@@H]1C(=O)NC2=Nc3cccc(Cl)c3CN21 [QUAZINONE]
Increase in dP/dtmax (Canis familiaris [3]): 66%
Relative inotropic potency (Canis familiaris [21]): 0.3
